Source: PubChem BioAssay
The list is not random: actives were taken first. Their share in the collection is about 0.89%.
Mdm2 ligase inh: MDM2-luciferase reporter signal enhancers, primary screen, MDM2 E3 ligase inhibitor project, cell-based, luminescence, 1536-well | signal enhancement, % at 5 µM | cell-based MDM2 ubiquitination luciferase reporter, 2 h; 0 = plate control, 100 = twice control, blank-subtracted | 210,000 tested, 0.11% active;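 active = signal enhancement of 30% or more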;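 note: luminescence tracks abundance of the self-degrading MDM2-luciferase fusion protein; higher signal means inhibition of MDM2 E3 ligase activity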
Target sequence (Q00987 whole entry, looked up, the tested form may be a part): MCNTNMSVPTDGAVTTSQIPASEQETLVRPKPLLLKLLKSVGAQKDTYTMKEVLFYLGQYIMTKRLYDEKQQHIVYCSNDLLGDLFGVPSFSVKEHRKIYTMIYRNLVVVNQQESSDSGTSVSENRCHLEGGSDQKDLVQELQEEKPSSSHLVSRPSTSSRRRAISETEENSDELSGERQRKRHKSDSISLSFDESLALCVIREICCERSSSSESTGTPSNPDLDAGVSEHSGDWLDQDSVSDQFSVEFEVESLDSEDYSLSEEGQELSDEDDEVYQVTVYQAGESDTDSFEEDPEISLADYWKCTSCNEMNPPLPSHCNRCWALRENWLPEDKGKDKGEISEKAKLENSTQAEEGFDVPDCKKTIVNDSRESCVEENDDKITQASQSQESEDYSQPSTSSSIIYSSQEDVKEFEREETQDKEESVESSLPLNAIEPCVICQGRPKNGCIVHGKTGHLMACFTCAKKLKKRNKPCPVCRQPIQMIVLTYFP
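Test system: stable mammalian line carrying autodegrading MDM2–luciferase fusion reporter; quantity: 2000 cells in each well; times: 4 h cell settling then 2 h compound exposure, 37 °C; detection: luminescence with SteadyLite reagent, 15 min at room temperature; evaluation: percent signal gain over controls, blank-subtracted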
HSV augment: enhancers of HSV replication in host cells, fold increase, host cell viability; HSV replication augmentation in cells; maximum fold increase; 220,000 tested, 0.005% active; in the data active = maximum fold increase above about 1.5; tested in PC3 cells
zVAD death inh: inhibitors of zVAD-triggered necroptosis, primary screen, L929 cells; L929 zVAD necroptosis rescue, ATP luminescence, 24 h; with zVAD 60 µM; viability rescue, % at 10 µM; 220,000 tested, 0.38% active; AID 1377, 2008;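 active = activation, scaled between plate controls, above about 75%, limit read from the data; inactive = activation under that limit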;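 note: 0% = zVAD with DMSO and 100% = DMSO alone without zVAD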
E-sel TNF inh: E-selectin induction blockers in HUVEC – imaging, immunofluorescence, high content, primary screen. HUVEC TNFa-induced E-selectin immunofluorescence. inhibition, % at 2 µM. 120,000 tested, 0.71% active;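 active = inhibition above the batch mean plus 3 SD, and confirmed as a hit on visual image review, cut at about 43% in these data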;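 note: 0% = TNF-stimulated DMSO wells and 100% = unstimulated control wells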
TNF necrop inh: inhibitors of TNF-alpha triggered necroptosis, primary screen, cell-based, Jurkat FADD-/-, single concentration; Jurkat FADD-/- TNF necroptosis rescue, ATP luminescence, 24 h; 0 = TNF only, 100 = no-TNF cells; activation (protection from cell death), % at 10 µM; 220,000 tested, 0.068% active; AID 463075, 2010;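 active = activation, meaning protection from cell death, of at least 50% relative to plate controls; inactive = activation below 50%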;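 note: necroptosis triggered by 40 ng/mL TNF-alpha added together with compound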
Numbers without * were called inactive; i = inactive; nt = not tested or not shown.

SMILES	Mdm2 ligase inh	HSV augment	zVAD death inh	E-sel TNF inh	TNF necrop inh
O=C(O)CCc1ccc(-c2ccccc2)n1CC(=O)O	-13	i	0	-24	0
Cc1nn(-c2nnc(NCc3ccccc3)nn2)c(C)c1Br	34*	i	1	nt	0
CC(C)n1cnc2c(N(C)c3ccccc3)nc(N(CCN(C)C)Cc3ccccc3)nc21	35*	i	-3	nt	-11
CN(C(=S)Nc1ccccc1)c1ccccc1	-26	i	0	1	0
Fc1ccccc1Nc1nc(NCc2ccco2)nc(N2CCOCC2)n1	-19	i	4	nt	2
O=c1cc(CO)oc(C(Nc2ccccn2)c2ccccc2F)c1O (configuration not stated)	nt	i	0	68*	0
Oc1[nH]c2ccccc2c1C=Nc1ccc2c(c1)OCO2	-10	i	74	0	-1
CS(=O)(=O)c1ccc2nc(NC(=O)Nc3cccc(Cl)c3)sc2c1	-42	i	83*	29	-7
COc1ccc(-n2c(C)c3c(OC)cccc(=O)c3c2C)cc1	-29	nt	0	56*	-3
S=c1[nH]nc(C2CCCCC2)o1	-7	i	0	nt	0
COc1cc(NC(=S)Nc2cccc(Cl)c2Cl)c(OC)cc1Cl	-8	i	0	-56	-6
O=C1C(Cl)=C(N2CCCCC2)C(=O)C(Cl)=C1c1cnc(N2CCCCC2)s1	72*	i	52	32	-20
CCOC(=O)CS(=O)(=O)c1nc(-c2ccc(F)cc2)cc(C(F)(F)F)n1	10	i	2	58*	-8
Cc1ccccc1-n1ccnc1SCC(=O)O	-7	i	1	65*	1
Cc1cc(N/N=C/c2cccc(Br)c2)nc2ccccc12	-12	i	2	nt	2
COc1cccc2c(=O)cc(C)n(CC(=O)Nc3cccc(C)c3)c12	0	i	nt	-11	-6
CC(C)OC(=O)c1cccnc1N1CCN(c2cccc(Cl)c2)CC1	-11	i	-1	nt	0
COc1ccccc1C(=O)NC(CCSC)C(=O)NCC(c1ccco1)N(C)C (configuration not stated)	2	i	1	nt	-1
Cc1ccc(C(=O)Nc2cccc(C(F)(F)F)c2)cc1NC(=O)c1ccno1	25	i	74	nt	-1
O=C1CN(c2cc(Cl)cc(Cl)c2)C(=O)CN1/N=C/c1cccnc1	77*	i	0	nt	1
COC(C(=O)Nc1ccc(Br)cc1F)c1ccccc1 (configuration not stated)	-3	i	1	nt	91*
CN(C)C(=O)COC(=O)c1cccc(CN2C(=O)c3ccccc3C2=O)c1	-4	i	0	nt	-1
O=C(Cc1ccccc1)Nc1nnc(SCC(=O)NC2CCCC2)s1	-16	i	1	-12	2
N#Cc1cccc(-n2c(-c3ccccc3)nnc2-c2ccccc2)c1C#N	-12	i	0	100*	-1
CCC(=O)Oc1ccc(NC(=O)CSCc2ccccc2)cc1	3	i	1	nt	2
SMILES	Mdm2 ligase inh	HSV augment	zVAD death inh	E-sel TNF inh	TNF necrop inh
COc1ccc(/C=C2\N=C(c3ccccc3Cl)NC2=O)cc1	2	i	3	nt	-11
O=C(NCc1ccco1)C1CC(c2cccc([N+](=O)[O-])c2)=NO1 (configuration not stated)	-9	i	1	100*	-5
Cc1cc(OCC(=O)Nc2ccncc2)c(C)cc1Br	-17	i	0	66*	-15
Cc1ccc(Nc2c(-c3ccccn3)nc3cccc(C)n23)cc1	1	i	2	-4	-3
CC(=O)c1ccc(OCC(O)Cn2nnc3ccccc32)cc1 (configuration not stated)	36*	i	-1	nt	-1
CCOC(=O)C1C(c2ccccc2)N(C)OC1(O)C(F)(F)F (configuration not stated)	35*	i	5	nt	2
CC(=O)N1CCN(CC(=O)Nc2c(Cl)ccc(C)c2Cl)CC1	18	i	3	-7	0
COc1ccc(Nc2nc(N)nc(CSC(=S)N3CCCCC3C)n2)cc1 (configuration not stated)	-1	i	0	nt	2
COc1ccc2nc(SCc3nc(N)nc(Nc4ccccc4)n3)[nH]c2c1	-3	i	0	95*	-3
Cn1c2ccccc2c2cnn(CC(=O)N3CCCCC3)c(=O)c21	nt	i	-1	nt	1
COC(=O)c1cc2ccsc2n1Cc1nc(-c2cccc(Cl)c2)oc1C	-20	i	0	82*	0
COc1ccc(-n2c(C)nc3sc4c(c3c2=O)CCCC4)cc1	-5	i	8	nt	89*
O=C(O)c1ccc(N=c2oc3cc(O)ccc3cc2C(=O)NCc2ccccc2)cc1	-8	i	36	nt	1
OCCCc1nc2n(n1)C(c1cccs1)C=C(c1ccc(Br)cc1)N2 (configuration not stated)	-20	nt	1	-5	-4
COC(=O)C1=NN(c2cccc(C)c2)C2C(=O)N(c3ccccc3OC)C(=O)C12 (configuration not stated)	-5	i	1	73*	-3
COc1ccc(Nc2nc(C(=O)N3CCc4ccccc4C3)cs2)cc1	33*	i	2	nt	-1
CCc1ccc2nc(Nc3nc(COC)cc(=O)[nH]3)nc(C)c2c1	-2	i	0	-12	-7
CCOC(=O)c1sc(NC(=O)CSC(=S)N2CCN(C)CC2)nc1C	-18	i	5	nt	2
COCCCNC(=O)CN1C(=O)c2ccccc2C1=O	-10	i	1	66*	-1
CCSC1=N/C(=C\c2ccc(OC)cc2)C(=O)N1	-4	i	3	nt	2
CCn1ncc(C2=NOC(C(=O)Nc3cnn(C45CC6CC(CC(C6)C4)C5)c3)C2)c1C (configuration not stated)	-8	i	87*	17	-5
COc1ccc(CNC(=O)C/C(C)=N/NC(=O)C(c2ccccc2)c2ccccc2)cc1	-7	i	91*	-63	25
Cc1[nH]c2ccccc2c1/C=N/Nc1nncn1N	-9	i	4	nt	-1
